Data published in ChEMBL document CHEMBL1125479, “Methoxytetrahydropyrans. A new series of selective and orally potent 5-lipoxygenase inhibitors” (J Med Chem, 1992).
Values joined by “and” are separate entries in the source; they are usually repeats but may differ in a detail not shown here. Equal entries are not always repeated.

Experiments:
[1] = Aqueous solubility was determined; format: physicochemical; settings: buffer
[2] = Logarithm of partition coefficient was determined; format: physicochemical; settings: octanol/water
[3] = biological target: T1, Polyunsaturated fatty acid 5-lipoxygenase (Homo sapiens, UniProt P09917); test: In vitro inhibition of leukotriene B4 synthesis in human whole blood by inhibiting 5-lipoxygenase; format: tissue-based
T1 sequence (P09917 whole entry): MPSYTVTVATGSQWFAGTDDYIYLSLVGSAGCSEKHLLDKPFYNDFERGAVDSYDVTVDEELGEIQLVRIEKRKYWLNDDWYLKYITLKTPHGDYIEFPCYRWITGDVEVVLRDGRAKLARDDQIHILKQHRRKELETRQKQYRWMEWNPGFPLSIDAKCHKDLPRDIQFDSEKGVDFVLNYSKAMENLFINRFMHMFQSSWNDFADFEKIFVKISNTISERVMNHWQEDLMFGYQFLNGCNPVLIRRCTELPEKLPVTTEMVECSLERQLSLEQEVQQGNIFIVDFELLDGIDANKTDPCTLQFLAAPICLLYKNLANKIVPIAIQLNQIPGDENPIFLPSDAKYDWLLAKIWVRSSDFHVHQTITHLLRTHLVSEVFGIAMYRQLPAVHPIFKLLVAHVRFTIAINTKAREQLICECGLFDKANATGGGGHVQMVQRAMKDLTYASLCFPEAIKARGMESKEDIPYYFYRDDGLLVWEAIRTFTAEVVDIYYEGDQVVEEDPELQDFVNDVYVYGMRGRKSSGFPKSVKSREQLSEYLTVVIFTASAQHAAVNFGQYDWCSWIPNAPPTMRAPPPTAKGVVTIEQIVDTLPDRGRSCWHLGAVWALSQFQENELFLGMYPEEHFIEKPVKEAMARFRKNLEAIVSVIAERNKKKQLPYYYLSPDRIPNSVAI
How it was run: (§1)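 Heparinized human whole blood preincubated with compound, then stimulated with calcium ionophore A23187; LTB4 (5-LPO product) and TxB2 (cyclooxygenase product) generation measured.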

[4] = tested on: Rattus norvegicus; test: Ex vivo potency in for eicosanoid generation in inflammatory exudate of rat 3 hr after peroral administration; format: functional; settings: po
How it was run: (§2)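 Male Alderley Park rats (130-150 g) given a subcutaneous air pouch (20 mL sterile air under halothane, reinflated with 10 mL 3 days later). After a further 3 days, oral dosing (DMSO solution in 0.5% HPMC/0.1% polysorbate 80, 1 mL/kg) or vehicle, then 1 mL of 1% zymosan in saline into the pouch.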

[5] = tested on: Rattus norvegicus; test: Ex vivo potency in rat blood for eicosanoid generation 1 hr after peroral administration; format: functional; settings: po
How it was run: (§3)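 Rats dosed orally (1 mL/kg) with compound dissolved in DMSO and suspended in 0.5% (hydroxypropyl)methylcellulose with 0.1% polysorbate 80; controls got vehicle.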

[6] = organism: Homo sapiens; test: In vitro inhibition of leukotriene B4 in human whole blood; format: functional; how it was run: as §1
[7] = tested on: Rattus norvegicus; test: Ex vivo potency in rat blood for eicosanoid generation 3 hr after peroral administration; format: functional; settings: po; how it was run: as §3
[8] = In vitro inhibition of thromboxane B2 in human whole blood Value; format: tissue-based; how it was run: as §1
[9] = organism: Mus musculus; test: In vitro inhibitory activity against leukotriene synthesis in mouse macrophages; format: functional
[10] = biological target: T1, Polyunsaturated fatty acid 5-lipoxygenase; test: In vitro inhibition of leukotriene B4 synthesis in human whole blood by inhibiting 5-LPO (5-lipoxygenase); format: tissue-based; how it was run: as §1
[11] = tested on: Rattus norvegicus; test: Compound was tested for the generation of eicosanoid in inflammatory exudate after 3 hr peroral administration; format: functional; settings: po; how it was run: as §2
[12] = tested on: Rattus norvegicus; test: Ex vivo potency against rat blood after 1 hr peroral administration; format: functional; settings: po, 3 h, in the assay text read “after 3 hr” for “after 1 hr”; how it was run: as §3
[13] = tested on: Rattus norvegicus; test: Ex vivo potency against rat blood after 3 hr peroral administration; format: functional; settings: po; how it was run: as §3

Compound | IC50 [3] | ED50 [4] [mg/kg] | also measured
COC1(c2cccc(OCc3ccc4ccccc4c3)c2)COC1 | 2.5 µM | – | –
COC1(c2cccc(OCC#Cc3ccccn3)c2)CCOCC1 | 0.4 µM | – | ED50 [5]: 100 mg/kg
COC1(c2cccc(OCc3ccc4ccccc4c3)c2)CCCOC1 (stereo not given) | 1.7 µM | – | IC50 [6]: 2.8 µM
COC1(c2cccc(OCc3cccc4c3ccc(=O)n4C)c2)CCOCC1 | 1.3 µM | – | ED50 [7]: > 3 mg/kg
COC1(c2cccc(OCc3ccc4ccccc4c3)c2)CCC(=O)CC1 | 3.4 µM | – | –
COC1(c2cccc(OCc3ccc4ccccc4c3)c2)CC[S+]([O-])CC1 (stereo not given) | 4.2 µM | – | –
CCOC(C)=O.COC1(c2cc(F)cc(OCc3ncc4ccccc4n3)c2)CCOCC1 | 0.2 µM | – | Delta logS [1]: 1.9; ED50 [5]: > 10 mg/kg; delta Log P [2]: -1.9
COC1(c2cccc(OCc3ccc4c(ccc(=O)n4C)c3)c2)CCOCC1 | – | 3 | Delta logS [1]: 1.8; delta Log P [2]: -2; ED50 [7]: 1.5 mg/kg
COC(C)(c1nccs1)c1cccc(OCc2ccc3ccccc3c2)c1C (stereo not given) | – | – | IC50 [6]: 1 µM
CC(c1cc2ccccc2s1)N(O)C(N)=O (stereo not given) [ZILEUTON] | – | 3 | IC50 [8]: 40 µM
CCC(OC)(c1ccc(OCc2ccc3ccccc3c2)cc1)c1nccs1 (stereo not given) | 40 µM | – | –
COC1(c2cc(F)cc(OCc3ccc4nccnc4c3)c2)CCOCC1 | – | 30 | Delta logS [1]: 1.8; ED50 [5]: 30 mg/kg; delta Log P [2]: -1.8
COC1(c2cccc(OCc3ccc4ccccc4c3)c2)CCOCC1 | 0.07 µM | 10 | IC50 [9]: 0.0005 µM; ED50 [5]: 5 mg/kg; ED50 [7]: 10 mg/kg
CCOC(C)=O.COC1(c2cc(F)cc(OCc3cc4ccccc4nc3O)c2)CCOCC1 | – | – | ED50 [5]: > 100 mg/kg
COC1(c2cc(OCc3ccc4ccccc4c3)ccc2C)CCOCC1 | 40 µM | – | –
CC(C)c1ccc2c(c1)c(SC(C)(C)C)c(CC(C)(C)C(=O)[O-])n2Cc1ccc(Cl)cc1.[Na+] | – | – | IC50 [10]: 1.1 µM; ED50 [11]: 2 mg/kg; ED50 [12]: 3 mg/kg
COC1(c2cccc(OCc3ccc4ccccc4c3)c2)CCSCC1 | 0.4 µM | – | IC50 [6]: 0.4 µM
COC1(c2ccc(OCc3ccc4ccccc4c3)cc2)CCOCC1 | 19 µM | – | –
COC(C)(c1cccc(OCc2ccc3ccccc3c2)c1)c1nccs1 (stereo not given) | 0.5 µM | – | –
CCC(OC)(c1cccc(OCC#Cc2ccccc2)c1)c1nccs1 (stereo not given) | 0.9 µM and 1 µM | – | –
COC1(c2cccc(OCc3ccc4ccccc4c3)c2)CCS(=O)(=O)CC1 | 10.6 µM | – | –
COC1(c2cccc(OCc3ccc4ccccc4c3)c2)CCCCC1 | 2.6 µM | – | –
COC1(c2cccc(OCc3ccc4ccccc4c3)c2)CCOC1 (stereo not given) | 0.7 µM | – | –
COC1(c2cccc(OCc3ccc4ccccc4c3)c2)CCCCOC1 (stereo not given) | 2.5 µM | – | –
COC1(c2cccc(OCc3ccc4ccccc4c3)c2)CCCOCC1 (stereo not given) | 0.2 µM | – | –
COC1(c2cccc(OCC#Cc3ccccc3)c2)CCOCC1 | 0.07 µM | – | –
COC1(c2cccc(OCc3ccc4ccccc4c3)c2)CCN(C)CC1 | > 40 µM | – | –
COC1(c2cc(F)cc(OCc3ccc4oc(=O)ccc4c3)c2)CCOCC1 | – | – | IC50 [10]: 0.3 µM; ED50 [13]: > 3 mg/kg
COC1(c2cccc(OCc3ccc4ccccc4c3)c2C)CCOCC1 | 0.6 µM | – | –

Continued, in another order:

IC50 [3] | Compound | ED50 [4] [mg/kg] | also measured
0.04 µM | COC1(c2cc(F)cc(OCc3ccc4c(c3)sc(=O)n4C)c2)CCOCC1 | 1.5 | Delta logS [1]: 0.8; delta Log P [2]: -1.2
0.08 µM | COC1(c2cc(F)cc(OCc3ccc4c(c3)C(C)(C)C(=O)N4C)c2)CCOCC1 | > 1.5 | –
0.2 µM | COC1(c2cc(F)cc(OCc3ccc4c(c3)oc(=O)n4C)c2)CCOCC1 | > 1.5 | –
0.2 µM | COC1(c2cccc(OCc3ccc4ccc(=O)n(C)c4c3)c2)CCOCC1 | – | ED50 [7]: > 3 mg/kg
0.2 µM | COC1(c2cc(F)cc(OCc3ccc4c(=O)n(C)ccc4c3)c2)CCOCC1 | > 1.5 | –
0.08 µM | COC1(c2cc(F)cc(OCc3ccc4c(c3)n(C)c(=O)n4C)c2)CCOCC1 | 1.5 | Delta logS [1]: 1; delta Log P [2]: -1.7
0.02 µM | COC1(c2cc(F)cc(OCc3ccc4c(ccc(=O)n4C)c3)c2)CCOCC1 [ZD-2138] | 0.3 | Delta logS [1]: 0.9; ED50 [5]: 1 mg/kg; IC50 [8]: > 500 µM; delta Log P [2]: -1.7; ED50 [7]: 0.9 mg/kg
0.2 µM | COC1(c2cc(F)cc(OCc3ccc4ncncc4c3)c2)CCOCC1 | – | Delta logS [1]: 1.5; ED50 [5]: > 100 mg/kg; delta Log P [2]: -2.1
0.4 µM | COC1(c2cc(F)cc(OCc3cc4ccccc4n(C)c3=O)c2)CCOCC1 | > 1.5 | –
0.05 µM | COC1(c2cc(F)cc(OCc3ccc4c(c3)ncc(=O)n4C)c2)CCOCC1 | 1.5 | Delta logS [1]: 1.8; delta Log P [2]: -2.3
0.6 µM | COC1(c2cc(F)cc(OCc3ccc4nc(O)ccc4c3)c2)CCOCC1 | – | ED50 [7]: > 3 mg/kg
